Here are results for 15 substances from publication PMC3908450 (Biological chemistry, 2011).

Marks after values point to notes of the source that are not given here.

One test deals with mutant ataxin-3 protein.
Assay: not given
The settings on record: PNA conjugate; GM06151 fibroblasts; ref Hue et al., 2009a; cited from earlier work.
For K-GCTGCTGCTGCTGCTGCTG-K8 [REP19], the “Selectivity (wt IC50 versus mut IC50)” value is reported as 2.7 ^‡ fold.

Another test concerns mutant ataxin-3 protein. Put plainly: Inhibition of mutant ATX3 protein expression in patient fibroblasts GM06151. In kind it is cell-based, human. Conditions: PNA conjugates. The method in brief: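 GM06151 fibroblasts (CAG 74 mutant/24 wild-type repeats) in MEM with 10% heat-inactivated FBS and 0.5% NEAA, 37 °C, 5% CO2, plated two days before dosing. Conjugate stocks heated 65 °C for 5 min, diluted in OptiMEM and added; medium replaced at 24 h; harvest typically day 4. 7.5% SDS-PAGE resolved mutant and wild-type ATX3 bands for western blotting, with β-actin also probed. Inhibition relative to control was fitted per replicate to get separate mutant and wild-type IC50s.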
K-GCTGCTGCTGCTGCTGCTG-R8 [REP19R]: the “Selectivity (wt IC50 versus mut IC50)” value worked out at 1.6 fold.

As to K8-GCTGCTGCTGCTGCTGCTG-K [REP19NK], the “Selectivity (wt IC50 versus mut IC50)” value is on record as 3.4 fold. Consider K-GCTGCTGCTGCTG-K6 [REP13K6], for which the “Selectivity (wt IC50 versus mut IC50)” value amounted to 5.0 fold.

With K-GCTGCTG-K8 [REP7], the “Selectivity (wt IC50 versus mut IC50)” value came to 3.6 fold. As to K-GCTGCTGCTGCTGCTG-K8 [REP16], the “Selectivity (wt IC50 versus mut IC50)” value is 2.4 fold. With “K-GCTGCTGCTGCTGCTGCTG-Spacer-K8 [REP19S]”, the “Selectivity (wt IC50 versus mut IC50)” value is recorded as 1.7 fold. Same read-out and setting: under K-GCTGCTGCTGCTG-K4 [REP13K4] stands 2.3 fold; under R8-GCTGCTGCTGCTGCTGCTG-K [REP19NR], 2.7 fold; under K-GCTGCTGCT-K8 [REP9], 3.0 fold. Regarding K8-GCTGCTG-K [REP7NK], the “Selectivity (wt IC50 versus mut IC50)” value is recorded as greater than 1.7 fold.

K8-GCTGCTGCTGCTG-K8 [REP13KK]: the “Selectivity (wt IC50 versus mut IC50)” value amounted to 1.8 fold.

Turning to K-GCTGCTGCTGCTG-K8 [REP13], the “Selectivity (wt IC50 versus mut IC50)” value is recorded as 2.2 fold. Take “K-GCTGCTGCTGCTGCTGCTG-(Kpeptoid)8 [REP19P]”: the “Selectivity (wt IC50 versus mut IC50)” value is reported as greater than 2.2 fold. As for K-GCTGCTGCTGC-K8 [REP11], the “Selectivity (wt IC50 versus mut IC50)” value was 3.4 fold.
